Data on 25 compounds can be found in ChEMBL document CHEMBL1156026, “Design and synthesis of pyridazinone-based 5-HT(2C) agonists” (Bioorg Med Chem Lett, 2009).

For data set [1], the target named is T1, 5-hydroxytryptamine receptor 2C (Homo sapiens) (UniProt P28335).
T1 sequence (whole entry): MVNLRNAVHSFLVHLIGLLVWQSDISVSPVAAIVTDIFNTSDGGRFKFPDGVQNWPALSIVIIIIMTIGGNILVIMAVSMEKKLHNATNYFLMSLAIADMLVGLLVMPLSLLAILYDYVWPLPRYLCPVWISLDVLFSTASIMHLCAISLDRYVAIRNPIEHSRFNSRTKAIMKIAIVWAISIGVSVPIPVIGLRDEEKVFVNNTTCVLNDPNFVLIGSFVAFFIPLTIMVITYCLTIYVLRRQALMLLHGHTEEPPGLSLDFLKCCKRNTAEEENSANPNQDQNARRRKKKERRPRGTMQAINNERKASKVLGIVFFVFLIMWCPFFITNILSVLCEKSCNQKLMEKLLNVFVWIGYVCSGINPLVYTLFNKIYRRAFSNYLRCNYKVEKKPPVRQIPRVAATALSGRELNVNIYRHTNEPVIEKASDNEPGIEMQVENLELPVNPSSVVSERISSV
Put plainly: (§1) Agonist activity at human recombinant 5HT2C receptor expressed in CHOK1 cells assessed as induction of calcium mobilization by FLIPR assay. Conditions: CHO-K1. The data set is classed as functional, cell-based.

Data set [2] concerns the target T2, 5-hydroxytryptamine receptor 2C (Homo sapiens, UniProt P28335).
T2 sequence (P28335 whole entry): T1 sequence (whole entry)
The description is as §1. The data set is classed as functional, cell-based, CHO-K1.

The target in data set [3] is GABA-A receptor; agonist GABA site (Homo sapiens) (UniProt P14867+P47870+P28472+P48169+P34903+P18505+P47869+P31644+Q16445). Put plainly: Binding affinity to human GABAA receptor. The data set is classed as protein-complex assay.
The target of data set [4] is T3, B2 bradykinin receptor (Homo sapiens) (UniProt P30411).
T3 sequence (whole entry): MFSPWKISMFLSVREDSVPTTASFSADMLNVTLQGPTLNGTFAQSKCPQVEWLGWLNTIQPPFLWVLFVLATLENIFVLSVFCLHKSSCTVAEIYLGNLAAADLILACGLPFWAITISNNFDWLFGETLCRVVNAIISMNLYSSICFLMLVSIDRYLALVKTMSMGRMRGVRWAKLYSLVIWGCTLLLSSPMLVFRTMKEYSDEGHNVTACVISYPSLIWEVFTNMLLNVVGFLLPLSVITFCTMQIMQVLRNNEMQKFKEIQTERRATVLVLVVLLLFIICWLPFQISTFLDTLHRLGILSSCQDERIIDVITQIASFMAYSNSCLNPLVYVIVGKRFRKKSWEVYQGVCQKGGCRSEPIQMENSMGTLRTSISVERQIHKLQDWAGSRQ
Put plainly: Binding affinity to human bradykinin B2 receptor.

Data set [5] has as its target T2, 5-hydroxytryptamine receptor 2C. As to the kind of experiment: Displacement of [3H]meselurgine from human recombinant 5HT2C receptor expressed in Swiss mouse 3T3 cells by SPA. In kind it is cell-based. A digest of the protocol:
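Competition binding against [3H]-meselurgine at the human 5-HT2C receptor, read by scintillation proximity assay, using membrane preparations made from Swiss 3T3 cells expressing the recombinant receptor.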

Data set [6] deals with Canis familiaris. As to the kind of experiment: Plasma concentration in continuous iv dosed dog. The data set is classed as ADME, organism-based, Canis lupus familiaris. As to conditions: in vivo.
Data set [7] addresses 5-hydroxytryptamine receptor 6 (Homo sapiens) (UniProt P50406). Put plainly: Binding affinity to human 5HT6 receptor.
Data set [8] concerns the target 5-hydroxytryptamine receptor 2A (Homo sapiens, UniProt P28223). As to the kind of experiment: Agonist activity at human recombinant 5HT2A receptor expressed in Swiss mouse 3T3 cells assessed as induction of calcium mobilization by FLIPR assay. In kind it is functional, cell-based. As to conditions: for Emax: NIH3T3.
Data set [9] has as its target 5-hydroxytryptamine receptor 2B (Homo sapiens, UniProt P41595). As to the kind of experiment: Agonist activity at human recombinant 5HT2B receptor expressed in Swiss mouse 3T3 cells assessed as induction of calcium mobilization by FLIPR assay. As to conditions: for Emax: NIH3T3. The data set is classed as functional, cell-based. For orientation: A change in cytosolic calcium serves as a functional read-out for many receptors and channels.

Data set [10] concerns Canis familiaris. Put plainly: Increase in urethral pressure in continuous iv dosed dog model of stress urinary incontinence. In kind it is functional, Canis lupus familiaris, Urethra.
Data set [11] has as its target 5-hydroxytryptamine receptor 1D (Homo sapiens) (UniProt P28221). As to the kind of experiment: Binding affinity to human 5HT1D receptor.
Data set [12] concerns the target 5-hydroxytryptamine receptor 1B (Homo sapiens) (UniProt P28222). As to the kind of experiment: Binding affinity to human 5HT1B receptor.
The nature of data set [13]: Metabolic stability in human liver microsomes. In kind it is ADME, Microsome. As to conditions: read-out: Stability. For orientation: Liver microsomes are a subcellular fraction often used to study metabolism.
Data set [14] can be described thus: Lipophilicity, log D at pH 7.4. The data set is classed as physicochemical. As to conditions: buffer.
The nature of data set [15]: Efflux ratio of permeability across MDCK cell membrane. The data set is classed as ADME, cell-based, Canis lupus familiaris. As to conditions: dog.

Chain of 5-hydroxytryptamine receptor 2B (P41595 whole entry): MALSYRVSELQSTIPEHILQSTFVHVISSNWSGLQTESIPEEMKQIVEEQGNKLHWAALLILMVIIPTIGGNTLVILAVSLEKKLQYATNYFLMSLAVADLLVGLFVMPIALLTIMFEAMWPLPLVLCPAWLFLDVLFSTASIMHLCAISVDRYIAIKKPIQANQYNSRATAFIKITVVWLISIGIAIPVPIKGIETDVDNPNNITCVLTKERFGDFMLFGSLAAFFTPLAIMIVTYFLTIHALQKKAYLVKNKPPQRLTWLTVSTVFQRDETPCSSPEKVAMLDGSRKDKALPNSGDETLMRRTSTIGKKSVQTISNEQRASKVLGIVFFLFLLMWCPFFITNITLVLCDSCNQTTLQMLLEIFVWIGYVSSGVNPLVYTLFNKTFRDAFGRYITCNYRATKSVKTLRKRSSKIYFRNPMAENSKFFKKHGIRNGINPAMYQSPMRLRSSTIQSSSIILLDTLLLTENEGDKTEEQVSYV
Chain of 5-hydroxytryptamine receptor 2A (P28223 whole entry): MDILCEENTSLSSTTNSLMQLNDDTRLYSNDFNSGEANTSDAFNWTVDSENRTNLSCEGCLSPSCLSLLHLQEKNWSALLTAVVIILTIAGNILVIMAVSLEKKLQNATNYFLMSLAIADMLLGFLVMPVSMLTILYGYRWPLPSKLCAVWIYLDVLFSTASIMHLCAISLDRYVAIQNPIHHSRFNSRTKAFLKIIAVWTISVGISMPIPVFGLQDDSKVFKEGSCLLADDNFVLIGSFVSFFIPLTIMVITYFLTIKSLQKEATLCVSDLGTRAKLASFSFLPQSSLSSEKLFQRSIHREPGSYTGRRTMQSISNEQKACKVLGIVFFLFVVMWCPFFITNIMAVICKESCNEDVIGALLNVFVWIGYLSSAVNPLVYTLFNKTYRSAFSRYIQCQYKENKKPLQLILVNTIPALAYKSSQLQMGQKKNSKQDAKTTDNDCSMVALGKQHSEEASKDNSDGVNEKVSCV
Chain of 5-hydroxytryptamine receptor 1B (Homo sapiens) (P28222 whole entry): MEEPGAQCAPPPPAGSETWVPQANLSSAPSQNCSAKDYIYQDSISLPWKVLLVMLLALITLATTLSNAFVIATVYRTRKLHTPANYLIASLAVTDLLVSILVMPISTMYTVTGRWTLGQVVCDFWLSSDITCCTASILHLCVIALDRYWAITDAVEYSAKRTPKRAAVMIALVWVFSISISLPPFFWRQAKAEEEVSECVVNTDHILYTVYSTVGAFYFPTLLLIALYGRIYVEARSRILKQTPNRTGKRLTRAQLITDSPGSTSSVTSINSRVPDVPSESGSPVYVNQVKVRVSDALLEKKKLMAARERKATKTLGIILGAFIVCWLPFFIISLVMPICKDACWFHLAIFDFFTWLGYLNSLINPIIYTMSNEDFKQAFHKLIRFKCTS
Chain of 5-hydroxytryptamine receptor 1D (Homo sapiens) (P28221 whole entry): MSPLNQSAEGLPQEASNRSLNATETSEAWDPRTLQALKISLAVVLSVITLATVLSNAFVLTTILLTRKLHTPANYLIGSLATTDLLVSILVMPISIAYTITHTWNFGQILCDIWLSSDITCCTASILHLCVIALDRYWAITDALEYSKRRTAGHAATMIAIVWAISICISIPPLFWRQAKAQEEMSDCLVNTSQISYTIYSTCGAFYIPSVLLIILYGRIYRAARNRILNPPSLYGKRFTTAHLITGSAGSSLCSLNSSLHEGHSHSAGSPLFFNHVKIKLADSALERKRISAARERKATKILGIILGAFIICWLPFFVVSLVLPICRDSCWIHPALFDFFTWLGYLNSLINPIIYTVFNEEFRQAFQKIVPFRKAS
Chain of 5-hydroxytryptamine receptor 6 (Homo sapiens) (P50406 whole entry): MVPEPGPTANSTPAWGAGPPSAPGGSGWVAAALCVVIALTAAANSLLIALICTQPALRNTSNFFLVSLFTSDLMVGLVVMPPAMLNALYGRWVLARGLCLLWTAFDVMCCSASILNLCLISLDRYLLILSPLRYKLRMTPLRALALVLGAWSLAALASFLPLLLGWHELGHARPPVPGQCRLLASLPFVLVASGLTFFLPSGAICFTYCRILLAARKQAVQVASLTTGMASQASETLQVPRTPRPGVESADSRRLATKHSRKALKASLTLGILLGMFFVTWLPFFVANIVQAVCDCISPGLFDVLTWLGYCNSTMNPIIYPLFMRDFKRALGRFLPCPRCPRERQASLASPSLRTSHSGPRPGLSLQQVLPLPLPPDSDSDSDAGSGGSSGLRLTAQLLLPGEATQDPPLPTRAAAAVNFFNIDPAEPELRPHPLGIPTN

`CC[C@@H]1CNCCN1c1ccc(=O)n(CCOc2ccccc2Cl)n1`: the Emax (usually the maximal effect, on the per cent scale that the assay sets) in data set [1] is 41%. Also, the half-maximal effective concentration (EC50) (in general, the concentration giving half of the maximal effect) in [2] turned out to be 407 nM.
Take `C[C@H]1CNCCN1c1ccc(=O)n(CCOc2ccccc2Cl)n1`: in data set [2], the 50% effective concentration (EC50) is above 10000 nM.
With `C[C@@H]1CNCCN1c1ccc(=O)n(CCOc2ccccc2C(F)(F)F)n1`, the Activity in [3] was below 1000 nM; in data set [4] it was below 1000 nM; in [7] it was below 1000 nM; in the data set on Canis familiaris [10], above 20%; in data set [11], below 1000 nM; in [12] it was below 1000 nM. Also, the Emax in data set [1] was 51%; in data set [8], 61%. Moreover, the EC50 in data set [2] is 11 nM; in data set [8], 41 nM; in data set [9], above 2610 nM. In addition, the Ki (in general, a dissociation constant, usually derived from enzyme kinetics or from competition with a known ligand) in [5] came out at 89 nM. Further, the concentration in the data set on Canis familiaris [6] was 52 nM.
Take `Cc1ccccc1OCCn1nc(N2CCNCC2)ccc1=O`: the maximal response (Emax) in [1] was 36%. Besides, the EC50 in data set [2] is above 4550 nM.
For `C[C@@H](Cn1nc(N2CCNCC2)ccc1=O)Oc1ccccc1Cl` the same measures were 87% and 360 nM.
The like results for `N#Cc1ccccc1OCCn1nc(N2CCNCC2)ccc1=O` were, in that order, 69% and 114 nM.
Consider `C[C@@H](COc1ccccc1Cl)n1nc(N2CCNCC2)ccc1=O`, for which the Emax turned out to be 77% in [1], 69% in data set [8] and 30% in data set [9]. The EC50 in data set [2] is 25 nM; in data set [8], 65 nM; in [9], 506 nM. Further, the inhibition constant (Ki) in data set [5] stood at 728 nM.
Take `C[C@H]1CN(c2ccc(=O)n(CCOc3ccccc3Cl)n2)CCN1`: in data set [2], the EC50 is above 10000 nM.
On the same count and under the same terms, for `O=c1ccc(N2CCNCC2)nn1CCOc1ccccc1` the value was above 10000 nM.
Still for that read-out and setting: for `O=c1ccc(N2CCNCC2)nn1CCOc1cccc(Cl)c1Cl` the value was above 2130 nM.
The same measure, in the same setting: for `O=c1c2c(c(N3CCNCC3)nn1CCOc1ccccc1Cl)CCC2` the value was above 10000 nM.
Regarding `Clc1ccccc1CCOc1cncc(N2CCNCC2)n1`, the Emax in data set [1] came to 69%; in [8] it was 56%; in data set [9], 42%. In addition, the concentration for a half-maximal effect (EC50) in data set [2] was found to be 10 nM; in [8], 308 nM; in data set [9] it was 187 nM. The microsomal CLint in data set [13] stood at 94 µL/min/mg. The pH-dependent lipophilicity (logD) (commonly lipophilicity at a set pH, counting ionised and neutral species) in data set [14] is 2.2. Moreover, the efflux ratio (commonly a quotient of directional permeabilities that is used to spot active efflux) in data set [15] came out at 2.
Regarding `O=c1ccc(N2CCNCC2)nn1CCOc1ccc(Cl)cc1`, in data set [2], the concentration for a half-maximal effect (EC50) is above 10000 nM.
The same measure, in the same setting: next, `O=c1ccc(N2CCNCC2)nn1CCOc1cccc(Cl)c1`: above 10000 nM.
For the compound `C[C@H](COc1ccccc1Cl)n1nc(N2CCNCC2)ccc1=O`, the Emax in data set [1] was 55%. The EC50 in data set [2] was above 1920 nM.
Take `O=c1ccc(N2CCNCC2)nn1CCOc1ccccc1Cl`: the values for the Emax in [1] and in data set [8] were 58% and 41%, respectively. In addition, the EC50 in data set [2] was 164 nM; in data set [8], 254 nM; in [9], above 10000 nM. Besides, in [13], the microsomal CLint was below 7 µL/min/mg. Also, the log distribution coefficient (logD) in data set [14] was determined as 0.6. The Ki in data set [5] was determined as 1600 nM. Further, the efflux ratio in [15] came out at 5.
For the compound `O=c1ccc(N2CCNCC2)nn1CCOc1ccccc1Br`, in [1], the Emax was 34%. The EC50 in data set [2] was 101 nM.
For `C[C@H](Cn1nc(N2CCNCC2)ccc1=O)Oc1ccccc1Cl` the same measures were 53% and 858 nM.
`Cc1cc(N2CCNCC2)nn(CCOc2ccccc2Cl)c1=O`: in data set [2], the EC50 is above 10000 nM.
`Clc1cccc(N2CCNCC2)c1`: the Emax in data set [8] amounted to 58%.
With `O=c1ccc(N2CCNCC2)nn1CCOc1ccccc1C(F)(F)F`, the Emax worked out at 45% in [1] and 49% in data set [8]. The EC50 in data set [2] is 47 nM; in data set [8], 1090 nM; in data set [9], above 10000 nM. Also, the Ki in data set [5] is 424 nM.
With `COc1ccccc1OCCn1nc(N2CCNCC2)ccc1=O`, the EC50 in [2] was above 10000 nM.
In the case of `Cc1cc(=O)n(CCOc2ccccc2Cl)nc1N1CCNCC1`, in data set [1], the Emax turned out to be 31%. Besides, the concentration giving a half-maximal response (EC50) in data set [2] was determined as 510 nM.
Regarding `O=CC1CNCCN1c1ccc(=O)n(CCOc2ccccc2Cl)n1` (stereo not given), the EC50 in data set [2] was above 9980 nM.
Take `C[C@@H]1CNCCN1c1ccc(=O)n(CCOc2ccccc2Cl)n1`: the maximum response (Emax) turned out to be 51% in data set [1] and 42% in [8]. In addition, the half-maximal effective concentration (EC50) in data set [2] is 25 nM; in [8] it was 114 nM; in data set [9] it was above 10000 nM. In addition, the microsomal CLint in [13] came out at 9.8 µL/min/mg. This compound also showed a log distribution coefficient (logD) in [14] of 0.9. Moreover, in data set [5], the Ki came out at 325 nM. Besides, in [15], the efflux ratio was 6.
